Results published in ChEMBL document CHEMBL1153988 (J Med Chem, 2009).
The source made the active and inactive calls. No cut-off for these calls is given here.

How the values were obtained:
[1] = Neurotoxicity in po dosed albino Sprague-Dawley rat assessed as minimal motor impairment; type: toxicity, organism-based; conditions: in vivo
Summary of the method: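 Rats: male Sprague-Dawley (100-150 g), oral dosing in 0.5% methylcellulose. Doses were varied to give four points between no minimal motor impairment and all animals impaired. TD50 and 95% confidence intervals came from probit analysis.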

Rattus norvegicus [2] = species: Rattus norvegicus; assay: Protective index, ratio of TD50 for albino Sprague-Dawley rat to ED50 for maximal electroshock-induced albino Sprague-Dawley rat seizure model; type: functional
Summary of the method: (§1)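 Protective index is the rat TD50 (minimal motor impairment) divided by the ED50 in the MES or sc pentylenetetrazol test. Male Sprague-Dawley rats were dosed orally in 0.5% methylcellulose, and both values came from probit analysis.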

Rattus norvegicus [3] = assay: Anticonvulsant activity in albino Sprague-Dawley rat assessed as protection against maximal electroshock-induced seizures at 50 mg/kg, po after 4 hrs; type: functional, organism-based; set-up: dose 50 mg/kg
Summary of the method: (§2)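 Adult male Sprague-Dawley albino rats (100-150 g) dosed orally with compound suspended in 0.5% methylcellulose (0.04 mL per 10 g). Maximal electroshock challenge at the stated time. Protection is scored in 25% steps as the fraction of animals protected, with neurotoxicity recorded in parallel.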

Mus musculus [4] = assay: Anticonvulsant activity in CF1 albino mouse assessed as protection against scMet-induced seizures at 100 mg/kg, ip after 4 hrs; type: functional, organism-based; set-up: dose 100 mg/kg
Summary of the method: (§3)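 Adult male CF no. 1 albino mice (18-25 g) dosed intraperitoneally with compound suspended in 0.5% methylcellulose (0.01 mL/g). Convulsant challenge given subcutaneously as a 0.85% pentylenetetrazol solution in 0.9% saline. Read-out is animals protected over animals tested, with neurotoxicity scored in parallel.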

Rattus norvegicus [5] = assay: Anticonvulsant activity in albino Sprague-Dawley rat assessed as protection against maximal electroshock-induced seizures at 50 mg/kg, po after 2 hrs; type: functional; summary of the method: as §2
Rattus norvegicus [6] = assay: Anticonvulsant activity in albino Sprague-Dawley rat assessed as protection against scMet-induced seizures at 50 mg/kg, po after 15 mins; type: functional
Summary of the method: (§4)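 Male Sprague-Dawley albino rats (100-150 g) were given the compound orally as a suspension in 0.5% methylcellulose. Seizures were induced by subcutaneous pentylenetetrazol, dissolved in 0.9% saline as a 2.82% solution. The read-out was animals protected over animals tested.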

Mus musculus [7] = assay: Neurotoxicity in CF1 albino mouse at 30 mg/kg, ip after 4 hrs; type: toxicity, organism-based; set-up: dose 30 mg/kg, route intraperitoneal; conditions: in vivo
Summary of the method: (§5)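 Male CF no. 1 albino mice (18-25 g) received a single ip dose as a suspension in 0.5% methylcellulose. The read-out was the number of animals showing neurotoxicity (minimal motor impairment) over the number tested.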

Mus musculus [8] = assay: Anticonvulsant activity in CF1 albino mouse assessed as protection against scMet-induced seizures at 30 mg/kg, ip after 0.5 hrs; type: functional, organism-based; set-up: dose 30 mg/kg; summary of the method: as §3
Mus musculus [9] = assay: Anticonvulsant activity in CF1 albino mouse assessed as protection against scMet-induced seizures at 100 mg/kg, ip after 0.5 hrs; type: functional, organism-based; set-up: dose 100 mg/kg; summary of the method: as §3
Rattus norvegicus [10] = assay: Anticonvulsant activity in po dosed albino Sprague-Dawley rat assessed as protection against maximal electroshock-induced seizures; type: functional
Rattus norvegicus [11] = assay: Neurotoxicity in albino Sprague-Dawley rat assessed as minimal motor impairment at 200 mg/kg, po; type: toxicity, organism-based; set-up: dose 200 mg/kg, route oral; conditions: in vivo
Summary of the method: (§6)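 Neurotoxicity was scored in male Sprague-Dawley albino rats (100-150 g) dosed orally with a suspension in 0.5% methylcellulose. The read-out was the fraction of animals showing neurotoxicity (minimal motor impairment).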

Rattus norvegicus [12] = assay: Anticonvulsant activity in albino Sprague-Dawley rat assessed as protection against scMet-induced seizures at 50 mg/kg, po after 30 mins; type: functional; summary of the method: as §4
Rattus norvegicus [13] = assay: Anticonvulsant activity in albino Sprague-Dawley rat assessed as protection against maximal electroshock-induced seizures at 50 mg/kg, po after 30 mins; type: functional; summary of the method: as §2
Rattus norvegicus [14] = assay: Neurotoxicity in albino Sprague-Dawley rat at 50 mg/kg, po; type: toxicity, organism-based; set-up: dose 50 mg/kg, route oral; conditions: in vivo; summary of the method: as §6
Mus musculus [15] = assay: Anticonvulsant activity in CF1 albino mouse assessed as protection against maximal electroshock-induced seizures at 300 mg/kg, ip after 0.5 hrs; type: functional, organism-based; set-up: dose 300 mg/kg
Summary of the method: (§7)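 Adult male CF no. 1 albino mice (18-25 g). Test compound suspended in 0.5% methylcellulose and given intraperitoneally at 0.01 mL/g body weight. Maximal electroshock challenge at the stated time. Read-out is the number of animals protected over the number tested; neurotoxicity is scored in parallel.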

Rattus norvegicus [16] = assay: Anticonvulsant activity in albino Sprague-Dawley rat assessed as protection against scMet-induced seizures at 50 mg/kg, po; type: functional, organism-based; set-up: dose 50 mg/kg; summary of the method: as §4
Mus musculus [17] = assay: Anticonvulsant activity in CF1 albino mouse assessed as protection against maximal electroshock-induced seizures at 30 mg/kg, ip after 4 hrs; type: functional, organism-based; set-up: dose 30 mg/kg; summary of the method: as §7
Rattus norvegicus [18] = species: Rattus norvegicus; assay: Protective index, ratio of TD50 for albino Sprague-Dawley rat to ED50 for scMet-induced albino Sprague-Dawley rat seizure model; type: functional; summary of the method: as §1
Mus musculus [19] = assay: Anticonvulsant activity in CF1 albino mouse assessed as protection against maximal electroshock-induced seizures at 30 mg/kg, ip after 0.5 hrs; type: functional, organism-based; set-up: dose 30 mg/kg; summary of the method: as §7
Mus musculus [20] = assay: Anticonvulsant activity in CF1 albino mouse assessed as protection against maximal electroshock-induced seizures at 100 mg/kg, ip after 0.5 hrs; type: functional, organism-based; set-up: dose 100 mg/kg; summary of the method: as §7
Mus musculus [21] = assay: Anticonvulsant activity in CF1 albino mouse assessed as protection against maximal electroshock-induced seizures at 300 mg/kg, ip after 4 hrs; type: functional, organism-based; set-up: dose 300 mg/kg; summary of the method: as §7
Mus musculus [22] = assay: Neurotoxicity in CF1 albino mouse at 300 mg/kg, ip after 0.5 hrs; type: toxicity, organism-based; set-up: dose 300 mg/kg, route intraperitoneal; conditions: in vivo; summary of the method: as §5
Rattus norvegicus [23] = assay: Anticonvulsant activity in albino Sprague-Dawley rat assessed as protection against maximal electroshock-induced seizures at 50 mg/kg, po after 1 hr; type: functional; summary of the method: as §2
Mus musculus [24] = assay: Neurotoxicity in CF1 albino mouse at 100 mg/kg, ip after 4 hrs; type: toxicity, organism-based; set-up: dose 100 mg/kg, route intraperitoneal; conditions: in vivo; summary of the method: as §5
Mus musculus [25] = assay: Anticonvulsant activity in CF1 albino mouse assessed as protection against scMet-induced seizures at 300 mg/kg, ip after 4 hrs; type: functional, organism-based; set-up: dose 300 mg/kg; summary of the method: as §3
Mus musculus [26] = assay: Neurotoxicity in CF1 albino mouse at 300 mg/kg, ip after 4 hrs; type: toxicity, organism-based; set-up: dose 300 mg/kg, route intraperitoneal; conditions: in vivo; summary of the method: as §5
Rattus norvegicus [27] = assay: Anticonvulsant activity in po dosed albino Sprague-Dawley rat assessed as protection against scMet-induced seizures; type: functional
Summary of the method: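 Male Sprague-Dawley albino rats (100-150 g) were dosed orally in 0.5% methylcellulose and tested by MES or by sc pentylenetetrazol (2.82% in 0.9% saline). Doses were varied to give 3-4 points between 0% and 100% protection. ED50 and 95% confidence intervals came from probit analysis.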

Rattus norvegicus [28] = assay: Anticonvulsant activity in albino Sprague-Dawley rat assessed as protection against maximal electroshock-induced seizures at 50 mg/kg, po after 15 mins; type: functional; summary of the method: as §2
Mus musculus [29] = assay: Anticonvulsant activity in CF1 albino mouse assessed as protection against maximal electroshock-induced seizures at 100 mg/kg, ip after 4 hrs; type: functional, organism-based; set-up: dose 100 mg/kg; summary of the method: as §7
Rattus norvegicus [30] = assay: Anticonvulsant activity in albino Sprague-Dawley rat assessed as protection against scMet-induced seizures at 50 mg/kg, po after 1 hr; type: functional; summary of the method: as §4
Rattus norvegicus [31] = assay: Anticonvulsant activity in albino Sprague-Dawley rat assessed as protection against scMet-induced seizures at 50 mg/kg, po after 2 hrs; type: functional; summary of the method: as §4
Mus musculus [32] = assay: Anticonvulsant activity in CF1 albino mouse assessed as protection against scMet-induced seizures at 30 mg/kg, ip after 4 hrs; type: functional, organism-based; set-up: dose 30 mg/kg; summary of the method: as §3
Mus musculus [33] = assay: Neurotoxicity in CF1 albino mouse at 30 mg/kg, ip after 0.5 hrs; type: toxicity, organism-based; set-up: dose 30 mg/kg, route intraperitoneal; conditions: in vivo; summary of the method: as §5
Mus musculus [34] = assay: Anticonvulsant activity in CF1 albino mouse assessed as protection against scMet-induced seizures at 300 mg/kg, ip after 0.5 hrs; type: functional, organism-based; set-up: dose 300 mg/kg; summary of the method: as §3
Rattus norvegicus [35] = assay: Anticonvulsant activity in albino Sprague-Dawley rat assessed as protection against scMet-induced seizures at 50 mg/kg, po after 4 hrs; type: functional; summary of the method: as §4

With `CC1(C)C(C)(C)C1(Cl)C(N)=O` the TD50 [1] was > 200 mg/kg, the PI (Rattus norvegicus [2]) was >2.1 and the Activity (Rattus norvegicus [3]) was “inactive”. The Activity (Mus musculus [4]) was “Non-toxic”, the Activity (Rattus norvegicus [5]) was 75% and the Activity (Rattus norvegicus [6]) was “inactive”. The Activity (Mus musculus [7]) was “Non-toxic”, the Activity (Mus musculus [8]) was “Non-toxic” and the Activity (Mus musculus [9]) was “Non-toxic”. The ED50 (Rattus norvegicus [10]) was 97 mg/kg, the Activity (Rattus norvegicus [11]) was “Non-toxic” and the Activity (Rattus norvegicus [12]) was 50%. For the same compound, the Activity (Rattus norvegicus [13]) was 25%, the Activity (Rattus norvegicus [14]) was “Not Active” and the Activity (Mus musculus [15]) was “Toxic”. The Activity (Rattus norvegicus [16]) was “Active”, the Activity (Mus musculus [17]) was “Non-toxic” and the PI (Rattus norvegicus [18]) was >7.8. The Activity (Mus musculus [19]) was “Non-toxic”, the Activity (Mus musculus [20]) was “Non-toxic” and the Activity (Mus musculus [21]) was “Non-toxic”. For the same compound, the Activity (Mus musculus [22]) was “Toxic”, the Activity (Rattus norvegicus [23]) was 75% and the Activity (Mus musculus [24]) was “Non-toxic”. For the same compound, the Activity (Mus musculus [25]) was “Non-toxic”, the Activity (Mus musculus [26]) was “Non-toxic” and the ED50 (Rattus norvegicus [27]) was 27 mg/kg. For the same compound, the Activity (Rattus norvegicus [28]) was 25%, the Activity (Mus musculus [29]) was “Non-toxic” and the Activity (Rattus norvegicus [30]) was 50%. The Activity (Rattus norvegicus [31]) was 25%, the Activity (Mus musculus [32]) was “Non-toxic” and the Activity (Mus musculus [33]) was “Non-toxic”. The Activity (Mus musculus [34]) was “Toxic” and the Activity (Rattus norvegicus [35]) was “inactive”.
